Test results reported in ChEMBL document CHEMBL5724801, “EUbOPEN Chemogenomics Library - Multiplex” (2024).
“And” between values parts separate entries of the source, which are not always exact repeats. Identical values can stand only once.

System: Fibroblast
Assay: Multiplex assay against human fibroblast
Assay type: toxicity, cell-based
How it was run: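 Per cents of healthy-nucleus cells form the tubulin, mitochondrial-mass and membrane-permeability phenotype values. Live cells were stained at seeding with Hoechst33342, BioTracker Green Microtubule Cytoskeleton Dye, MitoTracker Red and Annexin V Alexa Fluor 680. After compound addition they were imaged on a CQ1 microscope at 37°C and 5% CO2, and CellPathfinder machine-learning gating split them into Hoechst high-intensity objects or normal cells, normal cells into healthy, pyknosed or fragmented nuclei, and pyknosed cells into mitotic or apoptotic.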

[1] = 12 h, 1 µM, compound concentration 1 uM
[2] = 12 h, 10 µM, compound concentration 10 uM
[3] = 24 h, 1 µM, compound concentration 1 uM
[4] = 24 h, 10 µM, compound concentration 10 uM
[5] = 48 h, 1 µM, compound concentration 1 uM
[6] = 48 h, 10 µM, compound concentration 10 uM

## COCCNc1cc(NC(=O)N2CCCc3cc(CN4CCOCC4=O)c(C=O)nc32)ncc1C#N
[1]
  Population Fragmented Nuclei (%): 9.19% and 4.72%
  Population Healthy Nuclei (%): 62.7% and 77.36%
  Population Hoechst High Intensity Objects (%): 0%
  Population Membrane Permeable-Phenotype (%): 4.31% and 4.27%
  Population Mitochondria Different-Phenotype (%): 4.31% and 6.71%
  Population Mitotic Cells (%): 92.31% and 76.32%
  Population Normal (%): 100%
  Population Pyknosed Nuclei (%): 28.11% and 17.92%
  Population Tubulin-Different-Phenotype (%): 12.07% and 18.29%
  Total Cell Count: 185 and 212
[2]
  Population Apoptotic (%): 11.11% and 16.67%
  Population Fragmented Nuclei (%): 13.02% and 4.35%
  Population Healthy Nuclei (%): 54.17% and 72.83%
  Population Hoechst High Intensity Objects (%): 0% and 0.54%
  Population Membrane Permeable-Phenotype (%): 9.62% and 8.21%
  Population Mitochondria Different-Phenotype (%): 20.19% and 13.43%
  Population Mitotic Cells (%): 88.89% and 83.33%
  Population Normal (%): 100% and 99.46%
  Population Pyknosed Nuclei (%): 32.81% and 22.83%
  Population Tubulin-Different-Phenotype (%): 43.27% and 48.51%
  Total Cell Count: 192 and 185
[3]
  Population Fragmented Nuclei (%): 7.46% and 3.69%
  Population Healthy Nuclei (%): 72.64% and 83.41%
  Population Hoechst High Intensity Objects (%): 0%
  Population Membrane Permeable-Phenotype (%): 4.79% and 2.76%
  Population Mitochondria Different-Phenotype (%): 2.05% and 5.52%
  Population Mitotic Cells (%): 95% and 78.57%
  Population Normal (%): 100%
  Population Pyknosed Nuclei (%): 19.9% and 12.9%
  Population Tubulin-Different-Phenotype (%): 10.27% and 12.15%
  Total Cell Count: 201 and 217
[4]
  Population Apoptotic (%): 26.32% and 30%
  Population Fragmented Nuclei (%): 10.14% and 8.42%
  Population Healthy Nuclei (%): 71.5% and 70.53%
  Population Hoechst High Intensity Objects (%): 0%
  Population Membrane Permeable-Phenotype (%): 12.84% and 7.46%
  Population Mitochondria Different-Phenotype (%): 15.54% and 15.67%
  Population Mitotic Cells (%): 73.68% and 70%
  Population Normal (%): 100%
  Population Pyknosed Nuclei (%): 18.36% and 21.05%
  Population Tubulin-Different-Phenotype (%): 43.24% and 50.75%
  Total Cell Count: 207 and 190
[5]
  Population Apoptotic (%): 15.38% and 26.32%
  Population Fragmented Nuclei (%): 7.73% and 4.91%
  Population Healthy Nuclei (%): 86.7% and 86.61%
  Population Hoechst High Intensity Objects (%): 0%
  Population Membrane Permeable-Phenotype (%): 1.49% and 2.58%
  Population Mitochondria Different-Phenotype (%): 7.92% and 1.03%
  Population Mitotic Cells (%): 84.62% and 73.68%
  Population Normal (%): 100%
  Population Pyknosed Nuclei (%): 5.58% and 8.48%
  Population Tubulin-Different-Phenotype (%): 5.45% and 12.89%
  Total Cell Count: 233 and 224
[6]
  Population Apoptotic (%): 25% and 38.46%
  Population Fragmented Nuclei (%): 13.64% and 8.2%
  Population Healthy Nuclei (%): 79.09% and 84.7%
  Population Hoechst High Intensity Objects (%): 0%
  Population Membrane Permeable-Phenotype (%): 4.02% and 7.74%
  Population Mitotic Cells (%): 75% and 61.54%
  Population Normal (%): 100%
  Population Pyknosed Nuclei (%): 7.27% and 7.1%
  Population Tubulin-Different-Phenotype (%): 24.71% and 43.87%
  Total Cell Count: 220 and 183

## O=C1[C@H](Cc2ccc(O)cc2)N2C(=O)CCN(C(=O)NCc3ccccc3)[C@H]2CN1Cc1cccc2ccccc12
[1]
  Population Apoptotic (%): 32% and 30%
  Population Fragmented Nuclei (%): 18% and 27%
  Population Healthy Nuclei (%): 57% and 45%
  Population Hoechst High Intensity Objects (%): 3% and 2%
  Population Membrane Permeable-Phenotype (%): 0% and 5%
  Population Mitochondria Different-Phenotype (%): 11% and 13%
  Population Mitotic Cells (%): 67% and 69%
  Population Normal (%): 96% and 97%
  Population Pyknosed Nuclei (%): 24% and 26%
  Population Tubulin-Different-Phenotype (%): 47% and 58%
  Total Cell Count: 160 and 152
[2]
  Population Apoptotic (%): 35% and 45%
  Population Fragmented Nuclei (%): 18% and 23%
  Population Healthy Nuclei (%): 58% and 45%
  Population Hoechst High Intensity Objects (%): 8% and 9%
  Population Membrane Permeable-Phenotype (%): 0% and 8%
  Population Mitochondria Different-Phenotype (%): 24% and 15%
  Population Mitotic Cells (%): 64% and 55%
  Population Normal (%): 91% and 90%
  Population Pyknosed Nuclei (%): 23% and 30%
  Population Tubulin-Different-Phenotype (%): 84% and 83%
  Total Cell Count: 146 and 144
[3]
  Population Apoptotic (%): 42% and 28%
  Population Fragmented Nuclei (%): 16% and 30%
  Population Healthy Nuclei (%): 62% and 47%
  Population Hoechst High Intensity Objects (%): 3% and 2%
  Population Membrane Permeable-Phenotype (%): 3% and 7%
  Population Mitochondria Different-Phenotype (%): 7% and 8%
  Population Mitotic Cells (%): 57% and 71%
  Population Normal (%): 96% and 97%
  Population Pyknosed Nuclei (%): 21% and 22%
  Population Tubulin-Different-Phenotype (%): 49% and 58%
  Total Cell Count: 158 and 147
[4]
  Population Apoptotic (%): 44% and 64%
  Population Fragmented Nuclei (%): 15% and 25%
  Population Healthy Nuclei (%): 62% and 47%
  Population Hoechst High Intensity Objects (%): 10% and 7%
  Population Mitochondria Different-Phenotype (%): 44% and 21%
  Population Mitotic Cells (%): 55% and 35%
  Population Normal (%): 89% and 92%
  Population Pyknosed Nuclei (%): 21% and 26%
  Population Tubulin-Different-Phenotype (%): 83%
  Total Cell Count: 141 and 137
[5]
  Population Apoptotic (%): 62% and 54%
  Population Fragmented Nuclei (%): 22% and 37%
  Population Healthy Nuclei (%): 59% and 45%
  Population Hoechst High Intensity Objects (%): 7% and 5%
  Population Membrane Permeable-Phenotype (%): 2% and 5%
  Population Mitochondria Different-Phenotype (%): 7% and 6%
  Population Mitotic Cells (%): 37% and 45%
  Population Normal (%): 92% and 94%
  Population Pyknosed Nuclei (%): 17%
  Population Tubulin-Different-Phenotype (%): 54% and 48%
  Total Cell Count: 164 and 135
[6]
  Population Apoptotic (%): 85% and 66%
  Population Fragmented Nuclei (%): 21% and 32%
  Population Healthy Nuclei (%): 58% and 53%
  Population Hoechst High Intensity Objects (%): 15% and 10%
  Population Membrane Permeable-Phenotype (%): 0% and 5%
  Population Mitochondria Different-Phenotype (%): 50% and 38%
  Population Mitotic Cells (%): 14% and 33%
  Population Normal (%): 84% and 89%
  Population Pyknosed Nuclei (%): 20% and 14%
  Population Tubulin-Different-Phenotype (%): 85% and 94%
  Total Cell Count: 124 and 119
